Among the data in the array DNA melting data of Ke et al. (doi:10.1101/2024.01.08.574731) are folding enthalpy and Tm values, retold here.

Data set [1] in a line: folding enthalpy; higher = less favourable; fluorescence melt of hairpins on a sequencing array, two-state fit. The note with it: sodium 0.088 M. An outline of the steps: (§1)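 Melting temperature and folding enthalpy were derived from bootstrapped two-state fits. The fitted temperatures were raised by 9.35 °C to agree with UV melts, and four replicates were combined by inverse variance. The underlying data were Cy3 fluorescence images of library hairpins, with annealed Cy3 and quencher oligos, on a sequenced MiSeq flow cell in 50 mM Na-HEPES pH 8.0, 25 mM NaCl, taken in 2.5 °C steps up to 60 °C, normalised to pre-quench Cy3 and to control constructs.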

The nature of data set [2]: melting temperature; fluorescence melt of hairpins on a sequencing array, two-state fit, raised by 9.35 °C to match UV melts. Conditions: sodium 0.088 M. An outline of the steps: as §1

Consider GGGGACACGAAAGTGCCC (((..(((....)))))), for which the folding enthalpy in data set [1] was -20.5 kcal/mol. For the same sequence, the Tm in data set [2] is 55.5 °C.

Turning to GGGGACGAAAGTCCACCC ((((((....)))..))), the folding enthalpy in data set [1] is -11.2 kcal/mol. The Tm in data set [2] amounted to 55.2 °C.

Consider GGGGACGAAAGTCGCCCC ((((((....)))..))), for which, in data set [1], the folding enthalpy was -11 kcal/mol. Moreover, the Tm in data set [2] came to 65.4 °C.

GGGGACGAAAGTCTTCCC ((((((....)))..))): in data set [1], the folding enthalpy is -17.8 kcal/mol. The Tm in data set [2] stood at 39.3 °C.

For GGGGAGCCGAAAGGCCCC (((..(((....)))))), the folding enthalpy in data set [1] is -13.2 kcal/mol. The Tm in data set [2] stood at 61.9 °C.

As for GGGGAGGGAAACCCCCCC ((((.((....)).)))), the folding enthalpy in data set [1] is -34.1 kcal/mol. Further, the Tm in data set [2] was 54.5 °C.

With GGGGATCGAAAGATGCCC (((.(((....))).))), the folding enthalpy in data set [1] is -48.8 kcal/mol. In addition, the Tm in data set [2] turned out to be 59.4 °C.

As to GGGGATGAAAATCCCC ((((((....)))))), the folding enthalpy in data set [1] was -33.7 kcal/mol. For the same sequence, in data set [2], the Tm was 66.2 °C.

For the sequence GGGGATGCGAAAGCACCC (((..(((....)))))), the folding enthalpy in data set [1] is -17.2 kcal/mol. In addition, the Tm in data set [2] was 56.2 °C.

With GGGGATGGAAACGTCCTC (.(((.(....).))).), in data set [1], the folding enthalpy is -27 kcal/mol. The Tm in data set [2] was 36.1 °C.

Consider GGGGCAGCGAAAGCTCCC (((..(((....)))))), for which the folding enthalpy in data set [1] was -16.7 kcal/mol. Besides, the Tm in data set [2] was found to be 56 °C.

For GGGGCCGAAAGGCCACCC ((((((....)))..))), in data set [1], the folding enthalpy is -10.1 kcal/mol. Also, the Tm in data set [2] stood at 60 °C.

Consider GGGGCCGAAAGGCCTCCC ((((((....)))..))), for which the folding enthalpy in data set [1] is -9.22 kcal/mol. The Tm in data set [2] was 54.8 °C.

Take GGGGCCGAAAGGCTACCC ((((((....)))..))): the folding enthalpy in data set [1] was -14.8 kcal/mol. The Tm in data set [2] amounted to 53.2 °C.

In the case of GGGGCGGGAAACCGCCTC (.(((((....))))).), the folding enthalpy in data set [1] is -12 kcal/mol. Moreover, in data set [2], the Tm worked out at 60.5 °C.

With GGGGCTCGAAAGAGTCCC (((.(((....))).))), in data set [1], the folding enthalpy was -42.8 kcal/mol. Besides, in data set [2], the Tm worked out at 67.7 °C.

GGGGGATCGAAAGATCCC (((..(((....)))))): in data set [1], the folding enthalpy is -8.42 kcal/mol. Further, the Tm in data set [2] is 59.9 °C.

As for GGGGGCGGAAACACCCCC (((((.(....).))))), in data set [1], the folding enthalpy is -39.3 kcal/mol. In data set [2], the Tm came out at 56.9 °C.

In the case of GGGGGGGGAAACCTCCCC ((((.((....)).)))), in data set [1], the folding enthalpy was -34 kcal/mol. The Tm in data set [2] was 59.9 °C.

Consider GGGGGTCGAAAGACTCCC (((.(((....))).))), for which the folding enthalpy in data set [1] is -43.5 kcal/mol. Moreover, the Tm in data set [2] was 63.4 °C.

For GGGGGTTCGAAAGAACCC (((..(((....)))))), the folding enthalpy in data set [1] is -7.33 kcal/mol. Further, the Tm in data set [2] turned out to be 58.9 °C.

Regarding GGGGTAACGAAAGTTCCC (((..(((....)))))), the folding enthalpy in data set [1] was -23.8 kcal/mol. Also, the Tm in data set [2] was found to be 49.9 °C.

Take GGGGTAGGAAACTGCCCC ((((.((....)).)))): the folding enthalpy in data set [1] was -47.3 kcal/mol. The Tm in data set [2] is 57.2 °C.

With GGGGTAGGAAACTGTCCC (((..((....))..))), the folding enthalpy in data set [1] is -25.5 kcal/mol. For the same sequence, the Tm in data set [2] amounted to 36.2 °C.

GGGGTATCGAAAGATCCC (((..(((....)))))): the folding enthalpy in data set [1] was -22.4 kcal/mol. Further, the Tm in data set [2] stood at 50.4 °C.

On to GGGGTCGAAAGACAACCC ((((((....)))..))), for which the folding enthalpy in data set [1] was -21.2 kcal/mol. The Tm in data set [2] was determined as 48.8 °C.

As for GGGGTCGAAAGACCGCCC ((((((....)))..))), the folding enthalpy in data set [1] was -11.3 kcal/mol. Also, the Tm in data set [2] was 52.7 °C.

Regarding GGGGTCGAAAGACGTCCC ((((((....)))..))), in data set [1], the folding enthalpy is -18.5 kcal/mol. In addition, the Tm in data set [2] came to 42.4 °C.

Consider GGGGTCGAAAGACTACCC ((((((....)))..))), for which, in data set [1], the folding enthalpy was -18 kcal/mol. Further, in data set [2], the Tm worked out at 45.2 °C.

For GGGGTCGGAAACAACCCC (((((.(....).))))), in data set [1], the folding enthalpy is -31.7 kcal/mol. Besides, the Tm in data set [2] turned out to be 48.3 °C.

GGGGTCGGAAACGGCTCC ((.(.((....)).).)): the folding enthalpy in data set [1] was -42.8 kcal/mol. Moreover, in data set [2], the Tm was found to be 49.6 °C.

Turning to GGGGTCTCGAAAGAGCCC (((..(((....)))))), the folding enthalpy in data set [1] is -28.6 kcal/mol. Also, the Tm in data set [2] was found to be 58.9 °C.

Consider GGGGTGGGAAACCGTCCC (((..((....))..))), for which, in data set [1], the folding enthalpy was -18.5 kcal/mol. Also, the Tm in data set [2] was 45.2 °C.

As to GGGGTTCGAAAGAATCCC (((.(((....))).))), the folding enthalpy in data set [1] was -43.8 kcal/mol. Also, in data set [2], the Tm turned out to be 58.6 °C.

On to GGGGTTGCGAAAGCACCC (((..(((....)))))), for which, in data set [1], the folding enthalpy is -19 kcal/mol. Further, the Tm in data set [2] amounted to 59.5 °C.

Regarding GGGGTTGGAAACAACTCC ((.((((....)))).)), the folding enthalpy in data set [1] is -37.5 kcal/mol. Also, the Tm in data set [2] amounted to 51.3 °C.

For GGGGTTGGAAACAGCTCC ((.(.((....)).).)), the folding enthalpy in data set [1] was -24.6 kcal/mol. Besides, the Tm in data set [2] is 37 °C.
